From the RNAGym collection of RNA variant scans (doi:10.1126/science.aae0568)
This sample holds only a part of the variants without activity.

B1: tRNA (parent)
chain: GUUCCGUUGGCGUAAUGGUAACGCGUCUCCCUCCUAAGGAGAAGACUGCGGGUUCGAGUCCCGUACGGAACG

Variants of: B1
Assay: yeast fitness relative to wild type (ratio to wild type); higher = fitter; tRNA-Arg(CCU), competitive growth, 37 C, YPD
In short: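 Gene amplicons from the start population and from each of six end populations were read by 100-nucleotide paired-end sequencing. Those end populations came from pooled Saccharomyces cerevisiae strains carrying tRNA-Arg(CCU) gene variants at the native locus, competed in YPD at 37°C for 24 hours. Fitness relative to wild type was worked out from changes in genotype frequencies. Genotypes needed ≥ 100 starting reads, and estimates < 0.5 were set to 0.5.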
A21U C34G showed a yeast fitness of 0.597. For A21U C46U C49U U54A, the yeast fitness was ≤ 0.5. For A21U C46U C55A G56C, the yeast fitness was ≤ 0.5. With A21U C49A C62G G68U the yeast fitness was 0.626. Variant A21U C49U has a yeast fitness of 0.781. In the case of A21U C49U U54A U64C, the yeast fitness is reported as ≤ 0.5. For A21U C55A, the yeast fitness was ≤ 0.5. For A21U C55A A65C, the yeast fitness was ≤ 0.5. For A21U C55G C60A C61G C66G, the yeast fitness was ≤ 0.5. With A21U C60U G67U the yeast fitness was ≤ 0.5. Variant A21U C61U has a yeast fitness of 0.709. A21U C62G showed a yeast fitness of 0.586. Variant A21U C66U has a yeast fitness of 0.78. With A21U G23A C49A the yeast fitness was ≤ 0.5. A21U G23C gave a yeast fitness of 0.579. For A21U G23C A36U, the yeast fitness was ≤ 0.5. With A21U G23C C49U the yeast fitness was ≤ 0.5. Variant A21U G25A has a yeast fitness of 0.757. For A21U G25A C60U G68U, the yeast fitness was ≤ 0.5. For A21U G25A C62A, the yeast fitness was ≤ 0.5. For A21U G25A G51A C60A, the yeast fitness was ≤ 0.5. With A21U G25A G56U the yeast fitness was ≤ 0.5. With A21U G25C A37G A43G A65G the yeast fitness was ≤ 0.5. In the case of A21U G38C G44C C62A, the yeast fitness is reported as ≤ 0.5. In the case of A21U G39A C66U, the yeast fitness is reported as 0.55. In the case of A21U G41A A57C, the yeast fitness is reported as ≤ 0.5. In the case of A21U G41C A43C C49A C62U, the yeast fitness is reported as ≤ 0.5. In the case of A21U G50A C62G, the yeast fitness is reported as 0.601. With A21U G50C C66G the yeast fitness was ≤ 0.5. For A21U G52A A65U, the yeast fitness was ≤ 0.5. In the case of A21U G52A G58A, the yeast fitness is reported as ≤ 0.5. For A21U G52C, the yeast fitness was ≤ 0.5. In the case of A21U G52C A57G C61U, the yeast fitness is reported as ≤ 0.5. A21U G56A gave a yeast fitness of 0.646. With A21U G56C G63A U64C G67C A69U the yeast fitness was ≤ 0.5. In the case of A21U G63A, the yeast fitness is reported as 0.856. Variant A21U G67A has a yeast fitness of 0.818. In the case of A21U G67C A69U, the yeast fitness is reported as ≤ 0.5. With A21U G68C the yeast fitness was 0.687. A21U U26A gave a yeast fitness of 0.722. For A21U U26A A37C C62G, the yeast fitness was ≤ 0.5. In the case of A21U U26A C27G C30G A36U G38C C46U C49G A65U, the yeast fitness is reported as ≤ 0.5. For A21U U26C A45G, the yeast fitness was ≤ 0.5. For A21U U26C C60U, the yeast fitness was ≤ 0.5. For A21U U26G A70C, the yeast fitness was 0.729. For A21U U26G G44A, the yeast fitness was 0.511. Work on A21U U28A A40U A45U yielded a yeast fitness of 0.878. For A21U U28A U35G G58A C62G, the yeast fitness was ≤ 0.5. For A21U U28C C29G C49G A70U, the yeast fitness was ≤ 0.5. In the case of A21U U28G C55A G58A, the yeast fitness is reported as ≤ 0.5. In the case of A21U U32A A70G, the yeast fitness is reported as ≤ 0.5. For A21U U32C A36G A37U, the yeast fitness was ≤ 0.5. For A21U U32C A36G A37U U53G, the yeast fitness was ≤ 0.5. A21U U32C C49U A57C gave a yeast fitness of 0.595. With A21U U32G A37G A45G C55A the yeast fitness was ≤ 0.5. For A21U U32G G48C G68C, the yeast fitness was ≤ 0.5. A21U U32G G51C C61U gave a yeast fitness of 0.541. With A21U U35C G44A G48C C55G A69U the yeast fitness was ≤ 0.5. For A21U U47G G67A A69G, the yeast fitness was ≤ 0.5. With A21U U47G U59A the yeast fitness was ≤ 0.5. For A21U U53A C66U, the yeast fitness was ≤ 0.5. Variant A21U U53C A57C has a yeast fitness of 0.619. For A21U U53C U54G, the yeast fitness was ≤ 0.5. With A21U U54G the yeast fitness was ≤ 0.5. A21U U59A gave a yeast fitness of 0.587. A21U U64C showed a yeast fitness of 0.775. With C22A the yeast fitness was 1. With C22A A36G A42G the yeast fitness was ≤ 0.5. Variant C22A A36G G41A has a yeast fitness of 0.548. C22A A37C A65G gave a yeast fitness of 0.691. For C22A A37U, the yeast fitness was 0.578. In the case of C22A A37U G44A A70G, the yeast fitness is reported as ≤ 0.5. In the case of C22A A42U G44A C62U, the yeast fitness is reported as ≤ 0.5. C22A A43C gave a yeast fitness of 0.694. C22A A43C G56A showed a yeast fitness of 0.853. Variant C22A A43G has a yeast fitness of 0.809. C22A A43U C60A A65G showed a yeast fitness of 0.683. For C22A A45C C66A, the yeast fitness was ≤ 0.5. Work on C22A A45C C66G yielded a yeast fitness of 0.691. In the case of C22A A45C U47C U54G, the yeast fitness is reported as ≤ 0.5. C22A A45U G63A showed a yeast fitness of 0.558. For C22A A57G, the yeast fitness was 0.916. With C22A A57G C60A the yeast fitness was ≤ 0.5. In the case of C22A A69C, the yeast fitness is reported as 0.874. For C22A A69C A70G, the yeast fitness was 0.638. Work on C22A A69U A70C yielded a yeast fitness of 0.685. Work on C22A A70C yielded a yeast fitness of 0.877. C22A A70G showed a yeast fitness of 0.948. For C22A A70U, the yeast fitness was 1.01. With C22A C24A U26C C60G C61U the yeast fitness was ≤ 0.5. For C22A C24A U26C C66U, the yeast fitness was ≤ 0.5. With C22A C24A U54A the yeast fitness was ≤ 0.5. Variant C22A C24G A36C C66U has a yeast fitness of 0.692. In the case of C22A C24G A36G G39C C55U, the yeast fitness is reported as ≤ 0.5. In the case of C22A C24G A36G G39C C55U C66U, the yeast fitness is reported as 0.513. With C22A C24G A45C the yeast fitness was 0.564. C22A C24U gave a yeast fitness of 0.74. In the case of C22A C24U A36U, the yeast fitness is reported as ≤ 0.5. With C22A C24U G44C G48A the yeast fitness was ≤ 0.5. With C22A C27A G52C G63A the yeast fitness was ≤ 0.5. With C22A C27A U59C the yeast fitness was 0.586. In the case of C22A C27G A36G, the yeast fitness is reported as ≤ 0.5. For C22A C27G A43U C60A, the yeast fitness was 0.557. C22A C27G G41A showed a yeast fitness of 0.614. In the case of C22A C27G U28A C30A C34G G48C, the yeast fitness is reported as ≤ 0.5. With C22A C27U G56A A57C the yeast fitness was ≤ 0.5. C22A C29A gave a yeast fitness of 0.636. With C22A C29A A43U the yeast fitness was ≤ 0.5. With C22A C29A G44C the yeast fitness was 0.605. In the case of C22A C29A U54G, the yeast fitness is reported as ≤ 0.5. In the case of C22A C29G C33U A70C, the yeast fitness is reported as ≤ 0.5. With C22A C29G G44A U64G the yeast fitness was ≤ 0.5. C22A C29U gave a yeast fitness of 0.621. In the case of C22A C29U C60A C66U, the yeast fitness is reported as ≤ 0.5. In the case of C22A C29U C66U, the yeast fitness is reported as ≤ 0.5. C22A C30A gave a yeast fitness of 0.686. For C22A C30G C34G, the yeast fitness was ≤ 0.5. In the case of C22A C30U A42C A57U G67A A70U, the yeast fitness is reported as ≤ 0.5. In the case of C22A C30U A69C, the yeast fitness is reported as ≤ 0.5. For C22A C30U C31G, the yeast fitness was 0.551. For C22A C30U U35C, the yeast fitness was ≤ 0.5. With C22A C31A U53C A57C the yeast fitness was ≤ 0.5. With C22A C31G the yeast fitness was 0.749. C22A C31G A37G G38C A43G G58C showed a yeast fitness of 0.532. With C22A C31G G68A the yeast fitness was ≤ 0.5. For C22A C31U, the yeast fitness was 1.07. With C22A C31U A43U the yeast fitness was 0.623. For C22A C33A G39C, the yeast fitness was ≤ 0.5. C22A C33U showed a yeast fitness of 0.604. With C22A C33U U54G the yeast fitness was ≤ 0.5. With C22A C34G A36G G48C the yeast fitness was ≤ 0.5. With C22A C46A A65U the yeast fitness was 0.687. For C22A C46G G52A, the yeast fitness was ≤ 0.5. For C22A C46U, the yeast fitness was 1.1. In the case of C22A C49A C61U, the yeast fitness is reported as ≤ 0.5. For C22A C49G G67A, the yeast fitness was ≤ 0.5. In the case of C22A C55A A57U, the yeast fitness is reported as ≤ 0.5. C22A C55G showed a yeast fitness of 0.63. With C22A C55U the yeast fitness was 0.918. Variant C22A C60A C61G has a yeast fitness of 0.565. With C22A C60G the yeast fitness was 0.57. C22A C60U showed a yeast fitness of 0.682. With C22A C61G the yeast fitness was 0.594. Work on C22A C62A yielded a yeast fitness of 0.785. C22A C66G showed a yeast fitness of 0.714. For C22A G23A A37G A69U, the yeast fitness was ≤ 0.5. For C22A G23A A37G U54G, the yeast fitness was ≤ 0.5. With C22A G23A C33U C34G C60G G67A the yeast fitness was ≤ 0.5. With C22A G23C the yeast fitness was 0.535. With C22A G23C A36C C60G A65C the yeast fitness was ≤ 0.5. For C22A G23C A42G, the yeast fitness was ≤ 0.5. In the case of C22A G23C C27U, the yeast fitness is reported as ≤ 0.5. With C22A G23C C49G the yeast fitness was ≤ 0.5. For C22A G23C C49G C60U, the yeast fitness was ≤ 0.5. With C22A G25A the yeast fitness was 0.992. Work on C22A G25A A65U yielded a yeast fitness of 0.684. Work on C22A G25A G44A yielded a yeast fitness of 0.65. C22A G48A gave a yeast fitness of 0.826. C22A G48A C49U G50A G51C U64A A70C gave a yeast fitness of 0.563. C22A G48A G51A gave a yeast fitness of 0.582. In the case of C22A G48C G51A C55A C66A, the yeast fitness is reported as ≤ 0.5. Variant C22A G50C has a yeast fitness of 0.627. With C22A G50C A70G the yeast fitness was ≤ 0.5. Work on C22A G51C A57U yielded a yeast fitness of 0.624. For C22A G51C A69U, the yeast fitness was 0.74. In the case of C22A G51C C66U, the yeast fitness is reported as ≤ 0.5. For C22A G51C G68C, the yeast fitness was ≤ 0.5.
